Test results from ChEMBL document CHEMBL1681647, “Targeting bacterial biofilms: design of a terpenoid-like library as non-toxic anti-biofilm compounds” (Bioorg Med Chem Lett, 2011).
The source made the active and inactive calls. The calls are words filed in the database; no cut-off is given here.

Legend:
[1] = test system: Pseudoalteromonas sp. D41; test: Antibiofilm activity in Pseudoalteromonas sp. D41 assessed as bacterial adhesion at 500 uM after 15 mins using DAPI staining by micro-plate fluorescence reader; type: functional; details: in the assay text read “15 h” for “15 mins”
In short: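 Single-concentration screen at 500 in triplicate. D41 was grown in VNSS at 20 °C to stationary phase, then resuspended in artificial sea water at OD600 0.2–0.4. Incubation was 15 h at 20 °C with an ASW adhesion control. Wells were NaCl-washed and fixed in 2% formaldehyde for 90 min at 4 °C, then DAPI-stained. Fluorescence of the ethanol-solubilized dye was read at 380 nm excitation and 495 nm emission.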

[2] = test system: Pseudoalteromonas sp. D41; test: Antibiofilm activity in Pseudoalteromonas sp. D41 assessed as bacterial adhesion after 15 h using DAPI staining by micro-plate fluorescence reader; details: Pseudoalteromonas sp. D41, 15 h
[3] = test system: Pseudoalteromonas sp. D41; test: Antibacterial activity against Pseudoalteromonas sp. D41 assessed as inhibition of bacterial growth up to 100 uM; type: functional
In short: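 Growth assay with D41 grown in VNSS at 20 °C, shaken at 120 rpm and sampled in exponential phase, then subcultured at OD600 0.1. Compound was added at concentrations from 1 to 100 in triplicate, with a growth control and a solvent (DMSO or methanol) control. Plates were shaken at 120 rpm at 20 °C and OD600 was read hourly.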

[4] = test system: Pseudoalteromonas sp. D41; test: Antibiofilm activity in Pseudoalteromonas sp. D41 assessed as bacterial adhesion at 500 uM after 15 h using DAPI staining by micro-plate fluorescence reader

| EC50 [2] [µM] | SMILES | Activity [1] [%] | other results |
| --- | --- | --- | --- |
|  | CC(C)=CCC/C(C)=C/COCc1cn(-c2ccc(C(=O)O)cc2)nn1 | 39 |  |
|  | CC(C)=CCC/C(C)=C/CC/C(C)=C/COCc1cn(-c2ccc(C(=O)O)cc2)nn1 | >90 |  |
| 117 | COc1ccc(-n2cc(COC/C=C(\C)CC/C=C(\C)CCC=C(C)C)nn2)cc1 | 24 |  |
|  | COc1ccccc1-n1cc(COC/C=C(\C)CC/C=C(\C)CCC=C(C)C)nn1 | 35 |  |
|  | COc1cc(OC)cc(-n2cc(COC/C=C(\C)CCC=C(C)C)nn2)c1 | 76 |  |
|  | COc1cc(-n2cc(COC/C=C(\C)CC/C=C(\C)CCC=C(C)C)nn2)cc(OC)c1OC | 50 |  |
| 71 | COc1cc(OC)cc(-c2cn(C/C=C(\C)CC/C=C(\C)CCC=C(C)C)nn2)c1 | 0 |  |
| 103 | COc1cccc(-n2cc(COC/C=C(\C)CCC=C(C)C)nn2)c1 | 19 | inhibition [3]: inactive |
|  | COc1cc(-n2cc(COC/C=C(\C)CCC=C(C)C)nn2)cc(OC)c1OC | 36 |  |
|  | CC(C)=CCC/C(C)=C/COCc1cn(-c2ccc(O)cc2)nn1 | >90 |  |
|  | COc1ccccc1-c1cn(C/C=C(\C)CCC=C(C)C)nn1 | 90 |  |
| 198 | COc1cccc(-n2cc(COC/C=C(\C)CC/C=C(\C)CCC=C(C)C)nn2)c1 | 25 |  |
|  | COc1ccc(-c2cn(C/C=C(\C)CC/C=C(\C)CCC=C(C)C)nn2)cc1 | 46 |  |
| 224 | CC(C)=C[C@@H](O)C/C(C)=C/CC/C(C)=C/CC/C(C)=C/CO [ELEGANEDIOL] | 14 |  |
|  | COc1cccc(-c2cn(C/C=C(\C)CC/C=C(\C)CCC=C(C)C)nn2)c1 |  | Activity [4]: 15% |
| 74 | CC(C)=CCC/C(C)=C/COCc1cn(-c2cccc(C(=O)O)c2)nn1 | 32 | inhibition [3]: inactive |
| 166 | COc1ccccc1-n1cc(COC/C=C(\C)CCC=C(C)C)nn1 | 29 |  |
|  | CC(C)=CCC/C(C)=C/CC/C(C)=C/Cn1cc(-c2cccc(O)c2)nn1 | 34 |  |
|  | COc1cc(OC)cc(-c2cn(C/C=C(\C)CCC=C(C)C)nn2)c1 | 90 |  |
|  | CC(C)=CCC/C(C)=C/CC/C(C)=C/COCc1cn(-c2ccc(O)cc2)nn1 | 73 |  |
| 174 | CC(C)=CC(=O)C/C(C)=C/CC/C(C)=C/CC/C(C)=C/CO [ELEGANOLONE] | 17 |  |
|  | CC(C)=CCC/C(C)=C/CC/C(C)=C/COCc1cn(-c2cccc(O)c2)nn1 | >90 |  |
|  | COc1ccc(-c2cn(C/C=C(\C)CCC=C(C)C)nn2)cc1 | 3 |  |
|  | COc1cccc(-c2cn(C/C=C(\C)CCC=C(C)C)nn2)c1 | 90 |  |
|  | CC(C)=CCC/C(C)=C/CC/C(C)=C/COCc1cn(-c2cccc(C(=O)O)c2)nn1 | >90 |  |
|  | CC(C)=CCC/C(C)=C/Cn1cc(-c2cccc(O)c2)nn1 | 30 |  |
|  | CC(C)=CCC/C(C)=C/COCc1cn(-c2cccc(O)c2)nn1 | 55 |  |
| 276 | COc1ccc(-n2cc(COC/C=C(\C)CCC=C(C)C)nn2)cc1 | 20 |  |
|  | COc1cc(OC)cc(-n2cc(COC/C=C(\C)CC/C=C(\C)CCC=C(C)C)nn2)c1 | 76 |  |
